≈ marks a conversion by molar mass, not a printed value.

For orientation: MIC means the least concentration at which growth counts as inhibited. Low readings indicate greater potency, high ones weaker potency.

What all share (type): functional
Experiment [1] has as its system Streptococcus pyogenes. Description: Antibacterial activity against erythromycin-resistant Streptococcus pyogenes R1 clinical isolate by broth microdilution method. (In general: Broth dilution looks for growth in wells or tubes with falling amounts of substance.)
Experiment [2] has as its system Streptococcus pneumoniae. Description: Antibacterial activity against erythromycin-resistant Streptococcus pneumoniae AB11 expressing ermB/mefA genes by broth microdilution method. The method in brief:
(§1)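 Broth microdilution per NCCL recommendation, read as minimal inhibitory concentration, run alongside azithromycin and clarithromycin references. Strains: S. pneumoniae B1 (erythromycin-resistant, ermB), A22072 (erythromycin-resistant, mefA), AB11 (erythromycin-resistant, erm and mef); S. aureus ATCC29213 ([…]); S. epidermidis clinical isolate (penicillin-resistant, not characterized).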

Experiment [3] relates to Streptococcus pneumoniae. Description: Potency index, ratio of azithromycin MIC to test compound MIC for erythromycin-resistant Streptococcus pneumoniae A22072 expressing mefA gene.
Experiment [4] deals with Staphylococcus epidermidis. Description: Potency index, ratio of azithromycin MIC to test compound MIC for penicillin-resistant Staphylococcus epidermidis clinical isolate.
In a further experiment the test system is Escherichia coli. Description: Antibacterial activity against penicillin-susceptible Escherichia coli ATCC 25922 by broth microdilution method. The method in brief:
(§2)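 MICs were determined in vitro by broth microdilution following the NCCL-recommended method. Azithromycin and clarithromycin were run alongside as reference antibiotics on the same strain panel.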

The test system of experiment [5] is Streptococcus pneumoniae. Description: Potency index, ratio of azithromycin MIC to test compound MIC for erythromycin-resistant Streptococcus pneumoniae B1 expressing ermB gene.
Experiment [6] deals with Streptococcus pneumoniae. Description: Antibacterial activity against erythromycin-resistant Streptococcus pneumoniae B1 expressing ermB gene by broth microdilution method. The method in brief:
as §1

Experiment [7] relates to Staphylococcus epidermidis. Description: Antibacterial activity against penicillin-resistant Staphylococcus epidermidis clinical isolate by broth microdilution method. The method in brief: as §1
Experiment [8] relates to Bacillus subtilis. Description: Antibacterial activity against erythromycin/penicillin-susceptible Bacillus subtilis ATCC 9372 by broth microdilution method. The method in brief: as §2
Experiment [9] relates to Streptococcus pneumoniae. Description: Potency index, ratio of clarithromycin MIC to test compound MIC for erythromycin-resistant Streptococcus pneumoniae B1 expressing ermB gene.
The subject of experiment [10] is Bacillus subtilis. Description: Potency index, ratio of azithromycin MIC to test compound MIC for erythromycin/penicillin-susceptible Bacillus subtilis ATCC 9372.
The test system of experiment [11] is Streptococcus pneumoniae. Description: Potency index, ratio of clarithromycin MIC to test compound MIC for erythromycin-resistant Streptococcus pneumoniae A22072 expressing mefA gene.
The test system of experiment [12] is Streptococcus pneumoniae. Description: Potency index, ratio of clarithromycin MIC to test compound MIC for erythromycin-resistant Streptococcus pneumoniae AB11 expressing ermB/mefA genes.
Experiment [13] has as its system Staphylococcus aureus. Description: Antibacterial activity against erythromycin-susceptible Staphylococcus aureus ATCC 25923 by broth microdilution method. The method in brief:
as §2

For experiment [14], the system named is Streptococcus pneumoniae. Description: Potency index, ratio of azithromycin MIC to test compound MIC for erythromycin-resistant Streptococcus pneumoniae AB11 expressing ermB/mefA genes.
Experiment [15] relates to Staphylococcus aureus. Description: Antibacterial activity against […] Staphylococcus aureus ATCC 29213 by broth microdilution method. The method in brief:
as §1

Experiment [16] relates to Streptococcus pyogenes. Description: Antibacterial activity against erythromycin-susceptible Streptococcus pyogenes clinical isolate by broth microdilution method. The method in brief: as §2
The subject of experiment [17] is Streptococcus pneumoniae. Description: Antibacterial activity against erythromycin-resistant Streptococcus pneumoniae A22072 expressing mefA gene by broth microdilution method. The method in brief:
as §1

A further experiment deals with Pseudomonas aeruginosa. Description: Antibacterial activity against penicillin-susceptible Pseudomonas aeruginosa ATCC 27853 by broth microdilution method. The method in brief:
as §2

Regarding `CCCCCCNC(=O)O[C@@H]1[C@@H](C)N(C)C[C@H](C)C[C@@](C)(O)[C@H](O[C@@H]2O[C@H](C)C[C@H](N(C)C)[C@H]2O)[C@@H](C)[C@H](OC(=O)Nc2ccc(OC)cc2)[C@@H](C)C(=O)O[C@H](CC)[C@@]1(C)O`, the MIC was 32 µg/mL (≈ 36.9 µM) in the experiment with Streptococcus pyogenes [1]; 1 µg/mL (≈ 1.15 µM) against Streptococcus pneumoniae [2]; 128 µg/mL (≈ 148 µM) in the experiment on Escherichia coli; 1 µg/mL (≈ 1.15 µM) with Streptococcus pneumoniae [6]; 0.125 µg/mL (≈ 0.144 µM) in experiment [7]; 0.5 µg/mL (≈ 0.577 µM) against Bacillus subtilis [8]. In addition, the MIC against Staphylococcus aureus [13] was found to be 8 µg/mL (≈ 9.23 µM); with Staphylococcus aureus [15], 128 µg/mL (≈ 148 µM); against Streptococcus pyogenes [16], 1 µg/mL (≈ 1.15 µM); in the experiment with Streptococcus pneumoniae [17], 8 µg/mL (≈ 9.23 µM); in the experiment on Pseudomonas aeruginosa, 128 µg/mL (≈ 148 µM). For the same compound, the Ratio in the experiment on Streptococcus pneumoniae [3] was 8 - 256; in experiment [4], 2; in the experiment on Streptococcus pneumoniae [5] it was 256; in the experiment on Streptococcus pneumoniae [9] it was 256; in the experiment with Bacillus subtilis [10], 2; with Streptococcus pneumoniae [11], 8 - 256. Further, the Ratio with Streptococcus pneumoniae [12] was found to be 128; in the experiment on Streptococcus pneumoniae [14], 256.

For the origin of these results see ChEMBL document CHEMBL3994579, “Synthesis and antibacterial activity of novel 3-O-descladinosylazithromycin derivatives” (2017).
